From ChEMBL document CHEMBL4028892, “Discovery of a 1-Methyl-3,4-dihydronaphthalene-Based Sphingosine-1-Phosphate (S1P) Receptor Agonist Ceralifimod (ONO-4641). A S1P1 and S1P5 Selective Agonist for the Treatment of Autoimmune Diseases” (J Med Chem, 2017)

Columns and labels:
Mus musculus = assay: Decrease in peripheral lymphocyte levels in po dosed BALB/c mouse at 4 hrs by automated hematology analyzer; assay type: functional
In short: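 Compound given orally to 6-week-old male BALB/c mice. At 4 or 24 h, blood was taken from the abdominal aorta under ether anaesthesia and lymphocytes counted on an automated haematology analyser. Counts expressed as % of the vehicle-group mean; ED50 is the dose lowering counts to 50%. One experiment, five mice.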

[1] = AUC (infinity) in cynomolgus monkey at 0.1 mg/kg, iv by LC-MS/MS analysis; assay type: ADME, organism-based, Macaca fascicularis; design: dose 0.1 mg/kg, time infinity, route intravenous; conditions: in vivo
In short: (§1)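 Single intravenous or oral dose of 0.1 mg/kg to male Crl:CD(SD) rats and to monkeys. Values are means of three animals with SD.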

[2] = AUC (infinity) in cynomolgus monkey at 0.1 mg/kg, po by LC-MS/MS analysis; assay type: ADME, organism-based, Macaca fascicularis; design: dose 0.1 mg/kg, route oral, time infinity; conditions: in vivo; in short: as §1
[3] = Volume of distribution at steady state in cynomolgus monkey at 0.1 mg/kg, iv by LC-MS/MS analysis; assay type: ADME, organism-based, Macaca fascicularis; conditions: in vivo, read-out: Vdss; in short: as §1
[4] = Oral bioavailability in Crl:CD(SD) rat at 0.1 mg/kg by LC-MS/MS analysis; assay type: ADME, organism-based; conditions: in vivo; in short: as §1
[5] = target: Sphingosine 1-phosphate receptor 2 (Homo sapiens, UniProt O95136); assay: Displacement of [33P]-S1P from human S1P2 receptor expressed in CHO-K1 cells after 60 mins by scintillation counting method; assay type: cell-based
[6] = target: T1, Sphingosine 1-phosphate receptor 4 (Homo sapiens, UniProt O95977); assay: Displacement of [33P]-S1P from human S1P4 receptor expressed in CHO-K1 cells after 60 mins by scintillation counting method; assay type: cell-based
T1 sequence (O95977 whole entry): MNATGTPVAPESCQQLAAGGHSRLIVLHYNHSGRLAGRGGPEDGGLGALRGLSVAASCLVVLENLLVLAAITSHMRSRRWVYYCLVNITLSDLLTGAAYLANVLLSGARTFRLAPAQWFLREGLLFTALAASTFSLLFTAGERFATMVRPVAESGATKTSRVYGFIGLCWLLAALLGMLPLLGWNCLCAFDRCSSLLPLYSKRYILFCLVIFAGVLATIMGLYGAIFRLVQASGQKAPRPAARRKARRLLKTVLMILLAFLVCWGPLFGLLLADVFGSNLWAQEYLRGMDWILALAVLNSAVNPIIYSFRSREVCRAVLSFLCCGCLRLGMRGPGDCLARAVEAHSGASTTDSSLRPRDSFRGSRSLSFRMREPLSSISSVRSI

[7] = target: Sphingosine 1-phosphate receptor 5 (Homo sapiens, UniProt Q9H228); assay: Displacement of [33P]-S1P from human S1P5 receptor expressed in CHO-K1 cells after 60 mins by scintillation counting method; assay type: cell-based
Sphingosine 1-phosphate receptor 5, sequence (Q9H228 whole entry): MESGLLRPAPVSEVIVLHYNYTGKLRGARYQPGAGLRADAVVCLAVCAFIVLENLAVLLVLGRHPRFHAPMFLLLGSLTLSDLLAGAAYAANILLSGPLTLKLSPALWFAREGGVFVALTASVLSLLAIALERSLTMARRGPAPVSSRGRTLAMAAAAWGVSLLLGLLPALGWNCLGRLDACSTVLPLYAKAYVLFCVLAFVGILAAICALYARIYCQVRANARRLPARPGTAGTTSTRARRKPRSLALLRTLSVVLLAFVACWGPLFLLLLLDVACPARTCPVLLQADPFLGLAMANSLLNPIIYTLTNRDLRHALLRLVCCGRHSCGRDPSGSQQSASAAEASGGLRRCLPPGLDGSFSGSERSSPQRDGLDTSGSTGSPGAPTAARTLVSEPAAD

Sphingosine 1-phosphate receptor 2, sequence (O95136 whole entry): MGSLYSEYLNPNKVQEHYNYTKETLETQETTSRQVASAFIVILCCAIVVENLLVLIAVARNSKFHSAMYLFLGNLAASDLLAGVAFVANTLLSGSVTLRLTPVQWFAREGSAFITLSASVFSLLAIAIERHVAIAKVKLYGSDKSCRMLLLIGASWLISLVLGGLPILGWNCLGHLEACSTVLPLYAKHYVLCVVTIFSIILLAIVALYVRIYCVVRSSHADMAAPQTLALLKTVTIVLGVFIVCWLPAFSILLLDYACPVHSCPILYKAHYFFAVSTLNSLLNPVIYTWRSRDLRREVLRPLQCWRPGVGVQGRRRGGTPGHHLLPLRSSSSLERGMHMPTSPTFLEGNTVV

Work on `CCCc1ccc(COc2ccc3c(c2)CCC(CN2CC(C(=O)O)C2)=C3C)c(OC)c1` yielded an ED50 (Mus musculus) of 0.018 mg/kg, an AUC(0-inf) [1] of 1640 ng·h/mL and an AUC(0-inf) [2] of 1090 ng·h/mL. The Vd [3] was 2.66 L/kg, the bioavailability [4] was 75.9% and the Ki [5] was greater than 5.45 µM. It also gave a Ki [6] of 28.8 nM and a Ki [7] of 0.574 nM.
